Key:
Plasma [1] = test: fAUC (0 to infinity) in human plasma at 20 mg administered as single dose; assay type: ADME, cell-free
Outline: (§1)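 Phase 1 single ascending oral dose in healthy volunteers, with N per dose group. Total plasma Cmax and AUC(0-∞) were measured. Free-drug exposures were derived from these using plasma protein binding (human plasma fu measured at 0.5 μg/mL).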

[2] = Systemic plasma clearance in dog at 1 mg/kg, iv; assay type: ADME, organism-based, Canis lupus familiaris; parameters: dose 1 mg/kg, route intravenous
Outline: (§2)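 Rat and dog given 1 mg/kg iv, or po at 10 mg/kg (rat) or 5 mg/kg (dog). Plasma sampled to 24 h. AUC(0-24) as free drug using plasma protein binding values. Geometric mean of n = 2 animals/group; dog po n = 3 or n = 1.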

[3] = Half life in rat at 1 mg/kg, iv; assay type: ADME, organism-based; parameters: dose 1 mg/kg, route intravenous; conditions: in vivo
Outline: (§3)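 Intravenous 1 mg/kg dose in rat or dog. Terminal half-life was derived from plasma concentrations and is reported as the geometric mean of n = 2 animals per group.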

[4] = Cmax in human plasma at 160 mg administered as single dose; assay type: ADME, organism-based; parameters: dose 160 mg
Outline: (§4)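 Phase 1 single ascending oral dose in healthy volunteers, about 5–6 subjects per dose. Total plasma drug Cmax and AUC(0-∞) were measured. Free-drug exposures were derived using plasma protein binding.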

Rattus norvegicus [5] = test: fCmax in rat at 10 mg/kg, po; assay type: ADME, organism-based; parameters: dose 10 mg/kg, route oral; conditions: in vivo
Outline: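 Single po dose: rat 10 mg/kg (n = 2), dog 5 mg/kg (n = 1 or 3 animals). Values are geometric means. Cmax is given as free drug concentration using plasma protein binding values, which were determined at 0.5 μg/mL.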

Homo sapiens [6] = test: Inhibition of HMG-CoA reductase in human assessed as decrease in AUC (0 to 24 hrs) of mevalonate level in plasma at 40 mg administered as single dose relative to control; assay type: functional
Plasma [7] = test: fAUC (0 to infinity) in human plasma at 160 mg administered as single dose; assay type: ADME, cell-free; outline: as §1
[8] = Drug excretion in human urine after 24 hrs; assay type: ADME, tissue-based; conditions: read-out: Activity
Outline: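 Single ascending oral dose in healthy volunteers; the percentage of drug excreted in urine was measured at 24 h post dose.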

Homo sapiens [9] = test: Inhibition of HMG-CoA reductase in human assessed as decrease in AUC (0 to 72 hrs) of mevalonate level in plasma at 5 mg administered as single dose relative to control; assay type: functional
[10] = Oral bioavailability in rat at 10 mg/kg; assay type: ADME, organism-based; conditions: in vivo; outline: as §2
[11] = Half life in dog at 1 mg/kg, iv; assay type: ADME, organism-based, Canis lupus familiaris; parameters: dose 1 mg/kg, route intravenous; conditions: in vivo; outline: as §3
Plasma [12] = test: fAUC (0 to infinity) in human plasma at 40 mg administered as single dose; assay type: ADME, cell-free; outline: as §1
[13] = molecular target: T1, 3-hydroxy-3-methylglutaryl-coenzyme A reductase (Rattus norvegicus, UniProt P51639); test: Inhibition of HMG-CoA reductase in Sprague-Dawley rat liver microsomes using [14C]HMG-CoA as substrate preincubated for 0.5 hrs before substrate addition measured after 0.75 hrs by beta scintillation counting; parameters: species or system Microsome
T1 sequence (P51639 whole entry): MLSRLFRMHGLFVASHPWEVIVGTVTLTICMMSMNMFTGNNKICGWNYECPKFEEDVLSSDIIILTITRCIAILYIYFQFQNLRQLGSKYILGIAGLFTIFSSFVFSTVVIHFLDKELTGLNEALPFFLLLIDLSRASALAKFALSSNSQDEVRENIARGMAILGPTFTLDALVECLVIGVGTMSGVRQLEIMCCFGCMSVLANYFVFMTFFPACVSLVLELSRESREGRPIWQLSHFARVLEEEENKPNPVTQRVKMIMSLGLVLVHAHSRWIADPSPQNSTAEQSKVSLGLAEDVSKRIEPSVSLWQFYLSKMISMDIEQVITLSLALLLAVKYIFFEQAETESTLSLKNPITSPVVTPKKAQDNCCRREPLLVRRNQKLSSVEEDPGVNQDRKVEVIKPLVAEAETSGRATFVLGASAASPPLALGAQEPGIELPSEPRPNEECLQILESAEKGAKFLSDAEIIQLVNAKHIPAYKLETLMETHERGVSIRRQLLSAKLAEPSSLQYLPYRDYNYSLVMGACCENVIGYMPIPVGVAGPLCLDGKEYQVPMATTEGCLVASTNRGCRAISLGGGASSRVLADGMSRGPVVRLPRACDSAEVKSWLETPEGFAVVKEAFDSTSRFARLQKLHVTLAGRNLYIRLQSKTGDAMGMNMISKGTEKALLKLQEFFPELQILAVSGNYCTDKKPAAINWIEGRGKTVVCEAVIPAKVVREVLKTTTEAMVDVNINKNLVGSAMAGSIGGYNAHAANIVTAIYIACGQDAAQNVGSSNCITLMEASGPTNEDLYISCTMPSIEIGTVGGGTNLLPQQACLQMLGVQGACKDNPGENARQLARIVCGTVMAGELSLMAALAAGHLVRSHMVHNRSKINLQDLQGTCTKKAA
Outline: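 Enzyme inhibition was measured in an HMG-CoA reductase preparation from rat microsomes. IC50 is reported as mean ± SEM of n ≥ 2 independent determinations.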

[14] = Cmax in human plasma at 40 mg administered as single dose; assay type: ADME, organism-based; parameters: dose 40 mg; outline: as §4
[15] = Volume of distribution at steady state in rat at 1 mg/kg, iv; assay type: ADME, organism-based; parameters: dose 1 mg/kg, route intravenous; conditions: in vivo, read-out: Vdss; outline: as §2
Homo sapiens [16] = test: Inhibition of HMG-CoA reductase in human assessed as decrease in AUC (0 to 24 hrs) of mevalonate level in plasma at 5 mg administered as single dose relative to control; assay type: functional
Homo sapiens [17] = test: Inhibition of HMG-CoA reductase in human assessed as decrease in AUC (0 to 72 hrs) of mevalonate level in plasma at 160 mg administered as single dose relative to control; assay type: functional
[18] = Oral bioavailability in dog at 5 mg/kg; assay type: ADME, organism-based, Canis lupus familiaris; conditions: in vivo; outline: as §2
[19] = Systemic plasma clearance in rat at 1 mg/kg, iv; assay type: ADME, organism-based; parameters: dose 1 mg/kg, route intravenous; outline: as §2
Homo sapiens [20] = test: Inhibition of HMG-CoA reductase in human assessed as decrease in AUC (0 to 24 hrs) of mevalonate level in plasma at 1 mg administered as single dose relative to control; assay type: functional
Rattus norvegicus [21] = test: fAUC (0 to 24 hrs) in rat at 1 mg/kg, iv; assay type: ADME, organism-based; parameters: dose 1 mg/kg, route intravenous; conditions: in vivo; outline: as §2
Plasma [22] = test: fCmax in human plasma at 10 mg administered as single dose; assay type: ADME, cell-free; outline: as §1
Plasma [23] = test: fAUC (0 to infinity) in human plasma at 240 mg administered as single dose; assay type: ADME, cell-free; outline: as §1
[24] = AUC (0 to infinity) in human plasma at 120 mg administered as single dose; assay type: ADME, cell-free; parameters: dose 120 mg, time infinity; outline: as §4
Plasma [25] = test: fCmax in human plasma at 3 mg administered as single dose; assay type: ADME, cell-free; outline: as §1
[26] = AUC (0 to infinity) in human plasma at 10 mg administered as single dose; assay type: ADME, cell-free; parameters: dose 10 mg, time infinity; outline: as §4
[27] = AUC (0 to infinity) in human plasma at 320 mg administered as single dose; assay type: ADME, cell-free; parameters: dose 320 mg, time infinity; outline: as §4
L6 = test: Inhibition of cholesterol synthesis in rat L6 cells assessed as reduction of [14C]-cholesterol level using [14C]-acetic acid preincubated for 3 hrs before addition of [14C]-acetic acid by scintillation counting; assay type: functional, cell-based
Outline: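 Cholesterol synthesis inhibition measured in rat hepatocytes and rat myocyte cell line, giving IC50 for each. Mean ± SEM of n ≥ 2 independent determinations.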

Homo sapiens [28] = test: Inhibition of HMG-CoA reductase in human assessed as decrease in LDL-cholesterol level in plasma at 10 mg administered qd for 14 days relative to control; assay type: functional

SMILES	clearance [2]	half-life [3]	fCmax (Rattus norvegicus [5])	inhibition (INH) (Homo sapiens [6])	dose excreted at 24 h [8]	bioavailability [10]	half-life [11]	fAUC (Plasma [12])	IC50 [13]	Cmax [14]	Vd [15]	bioavailability [18]	clearance [19]	fAUC (Rattus norvegicus [21])	other results
Cc1ccc(CNC(=O)c2nn(-c3ccc(F)cc3)c(CC[C@@H](O)C[C@@H](O)CC(=O)O)c2C(C)C)cc1	19 mL/min/kg	20.4 min	1.3 ng/mL	-41%	12%	6%	46.8 min	261 ng·h/mL	1 nM	1770 ng/mL	0.14 L/kg	44%	27 mL/min/kg	10 ng·h/mL	fAUC (Plasma [1]): 98.4 ng·h/mL; Cmax [4]: 6810 ng/mL; fAUC (Plasma [7]): 1280 ng·h/mL; inhibition (INH) (Homo sapiens [9]): 3%; inhibition (INH) (Homo sapiens [16]): -13%; inhibition (INH) (Homo sapiens [17]): -24%; inhibition (INH) (Homo sapiens [20]): -16%
O=C([O-])C[C@H](O)C[C@H](O)CCn1c(-c2ccc(F)cc2)nc(C(=O)NCc2cccc(F)c2)c1C1CC1.[Na+]	25 mL/min/kg	25.8 min	2 ng/mL	-39%	< 1%	0.3%	16.2 min	1.81 ng·h/mL	1.2 nM	2.25 ng/mL	0.17 L/kg	2.2%	39 mL/min/kg	83 ng·h/mL	fCmax (Plasma [22]): 0.1 ng/mL; fAUC (Plasma [23]): 7.89 ng·h/mL; AUC(0-inf) [24]: 12.5 ng·h/mL; fCmax (Plasma [25]): 0.016 ng/mL; AUC(0-inf) [26]: 2.71 ng·h/mL; AUC(0-inf) [27]: 36 ng·h/mL; IC50 (L6): 444 nM
CC(C)c1nc(N(C)S(C)(=O)=O)nc(-c2ccc(F)cc2)c1/C=C/[C@@H](O)C[C@@H](O)CC(=O)O [ROSUVASTATIN]															inhibition (INH) (Homo sapiens [28]): 41.3%

From ChEMBL document CHEMBL1781963, “Discovery of novel hepatoselective HMG-CoA reductase inhibitors for treating hypercholesterolemia: a bench-to-bedside case study on tissue selective drug distribution” (Bioorg Med Chem Lett, 2011)
